Structures are written as SMILES. Values after ≈ are worked out from the molar mass of the structure shown.

The values that follow come from ChEMBL document CHEMBL1687757, “Many chromosomal genes modulate MarA-mediated multidrug resistance in Escherichia coli” (2010).

One assay deals with Escherichia coli. Briefly: Antibacterial activity against marA-overproducing Escherichia coli CR1000 harboring inactivated mhpT gene assessed as MarA-mediated multidrug resistance level by measuring fold change in MIC relative to MarA-deficient Escherichia coli CR2000. Format: functional.
Settings: not given
In a few lines: (§1)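 Each inactivated gene was transferred into both the ΔmarR (CR1000) and the ΔmarRA (CR2000) BW25113 backgrounds. Each derivative was grown overnight in LB and tested by Etest on Mueller-Hinton plates, read after 20 h at 37°C, against cefoxitin, norfloxacin, chloramphenicol and minocycline. The MarA-mediated level compares the MIC in the ΔmarR derivative with the MIC in the matching ΔmarRA derivative.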
With `CO[C@@]1(NC(=O)Cc2cccs2)C(=O)N2C(C(=O)O)=C(COC(N)=O)CS[C@@H]21` [CEFOXITIN], the Activity is on record as 68%.

Another assay has as its system Escherichia coli. Briefly: Antibacterial activity against MarA-deficient Escherichia coli CR2000 after 20 hrs by Etest method. Format: functional. The conditions noted are these: CR2000, 20 h. An outline of the steps: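 Overnight LB-grown cultures (37°C, agitation) of the ΔmarRA strain (BW25113 background) tested on Mueller-Hinton plates with Etest strips per manufacturer's instructions. MIC read after 20 h at 37°C.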
For `CO[C@@]1(NC(=O)Cc2cccs2)C(=O)N2C(C(=O)O)=C(COC(N)=O)CS[C@@H]21` [CEFOXITIN], inhibition of growth (MIC) required 3.2 µg/mL (≈ 7.49 µM).

In a further assay the test system is Escherichia coli. Briefly: Ratio of MIC for marA-overproducing Escherichia coli CR1000 to MIC for MarA-deficient Escherichia coli CR2000.
Settings: not given
It is filed as functional. In a few lines: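 MICs measured by Etest on Mueller-Hinton plates, read after 20 h at 37°C, for the ΔmarR strain (constitutive chromosomal marA overexpression) and the ΔmarRA strain (BW25113 background), both grown overnight in LB at 37°C. MarA-mediated MDR expressed as the ΔmarR/ΔmarRA MIC ratio.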
With `CO[C@@]1(NC(=O)Cc2cccs2)C(=O)N2C(C(=O)O)=C(COC(N)=O)CS[C@@H]21` [CEFOXITIN], the Ratio is recorded as 3.3.

In another assay the test system is Escherichia coli. Description: Antibacterial activity against marA-overproducing Escherichia coli CR1000 harboring inactivated nikD gene assessed as MarA-mediated multidrug resistance level by measuring fold change in MIC relative to MarA-deficient Escherichia coli CR2000. Format: functional.
Settings: not given
An outline of the steps: as §1
`CO[C@@]1(NC(=O)Cc2cccs2)C(=O)N2C(C(=O)O)=C(COC(N)=O)CS[C@@H]21` [CEFOXITIN]: the Activity was 68%.

In a further assay the test system is Escherichia coli. Briefly: Antibacterial activity against marA-overproducing Escherichia coli CR1000 harboring inactivated degP gene assessed as MarA-mediated multidrug resistance level by measuring fold change in MIC relative to MarA-deficient Escherichia coli CR2000. It is filed as functional.
Settings: not given
An outline of the steps:
as §1
Turning to `CO[C@@]1(NC(=O)Cc2cccs2)C(=O)N2C(C(=O)O)=C(COC(N)=O)CS[C@@H]21` [CEFOXITIN], the Activity is 94%.

For the next assay, the system named is Escherichia coli. Briefly: Antibacterial activity against marA-overproducing Escherichia coli CR1000 harboring inactivated damX gene assessed as MarA-mediated multidrug resistance level by measuring fold decrease in MIC relative to MarA-deficient Escherichia coli CR2000. Details: scale not given: the % may be the effect or the level left.
Settings: not given
Format: functional. In a few lines:
as §1
As to `CO[C@@]1(NC(=O)Cc2cccs2)C(=O)N2C(C(=O)O)=C(COC(N)=O)CS[C@@H]21` [CEFOXITIN], the Activity came out at 40%.

The test system of a further assay is Escherichia coli. Description: Antibacterial activity against marA-overproducing Escherichia coli CR1000 harboring inactivated tolC gene assessed as MarA-mediated multidrug resistance level by measuring fold decrease in MIC relative to MarA-deficient Escherichia coli CR2000. It is filed as functional.
Settings: not given
Details: scale not given: the % may be the effect or the level left. An outline of the steps: as §1
As for `CO[C@@]1(NC(=O)Cc2cccs2)C(=O)N2C(C(=O)O)=C(COC(N)=O)CS[C@@H]21` [CEFOXITIN], the Activity worked out at 0%.

Another assay concerns Escherichia coli. Briefly: Antibacterial activity against marA-overproducing Escherichia coli CR1000 harboring inactivated crp gene assessed as MarA-mediated multidrug resistance level by measuring fold change in MIC relative to MarA-deficient Escherichia coli CR2000. It is filed as functional.
Settings: not given
An outline of the steps:
as §1
Consider `CO[C@@]1(NC(=O)Cc2cccs2)C(=O)N2C(C(=O)O)=C(COC(N)=O)CS[C@@H]21` [CEFOXITIN], for which the Activity is given as 21%.

The test system of a further assay is Escherichia coli. Description: Antibacterial activity against marA-overproducing Escherichia coli CR1000 harboring inactivated yibLp gene assessed as MarA-mediated multidrug resistance level by measuring fold change in MIC relative to MarA-deficient Escherichia coli CR2000. Format: functional.
Settings: not given
In a few lines:
as §1
Consider `CO[C@@]1(NC(=O)Cc2cccs2)C(=O)N2C(C(=O)O)=C(COC(N)=O)CS[C@@H]21` [CEFOXITIN], for which the Activity is 68%.

The test system of a further assay is Escherichia coli. Description: Antibacterial activity against marA-overproducing Escherichia coli CR1000 harboring inactivated yniDp gene assessed as MarA-mediated multidrug resistance level by measuring fold change in MIC relative to MarA-deficient Escherichia coli CR2000. It is filed as functional.
Settings: not given
In a few lines: as §1
For the molecule `CO[C@@]1(NC(=O)Cc2cccs2)C(=O)N2C(C(=O)O)=C(COC(N)=O)CS[C@@H]21` [CEFOXITIN], the Activity stood at 94%.

The test system of the next assay is Escherichia coli. Briefly: Antibacterial activity against marA-overproducing Escherichia coli CR1000 harboring inactivated acrA gene assessed as MarA-mediated multidrug resistance level by measuring fold decrease in MIC relative to MarA-deficient Escherichia coli CR2000.
Settings: not given
Details: scale not given: the % may be the effect or the level left. It is filed as functional. In a few lines:
as §1
In the case of `CO[C@@]1(NC(=O)Cc2cccs2)C(=O)N2C(C(=O)O)=C(COC(N)=O)CS[C@@H]21` [CEFOXITIN], the Activity came out at 16%.

The subject of another assay is Escherichia coli. Description: Antibacterial activity against marA-overproducing Escherichia coli CR1000 harboring inactivated treC gene assessed as MarA-mediated multidrug resistance level by measuring fold change in MIC relative to MarA-deficient Escherichia coli CR2000. It is filed as functional.
Settings: not given
An outline of the steps:
as §1
Consider `CO[C@@]1(NC(=O)Cc2cccs2)C(=O)N2C(C(=O)O)=C(COC(N)=O)CS[C@@H]21` [CEFOXITIN], for which the Activity came to 94%.

The subject of the next assay is Escherichia coli. Briefly: Antibacterial activity against wild-type Escherichia coli BW25113 after 20 hrs by Etest method. Format: functional. The conditions noted are these: BW25113, 20 h. In a few lines:
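MICs by Etest strips on Mueller-Hinton plates, following the manufacturer's specifications. Cells came from overnight liquid cultures in LB at 37°C with agitation. Plates were read after 20 h at 37°C. Antibiotics tested were cefoxitin, norfloxacin, chloramphenicol and minocycline.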
`CO[C@@]1(NC(=O)Cc2cccs2)C(=O)N2C(C(=O)O)=C(COC(N)=O)CS[C@@H]21` [CEFOXITIN] had a minimal inhibitory concentration (MIC) of 4 µg/mL (≈ 9.36 µM).
